Hits are enriched below; roughly 29% of the tested compounds scored in any of these assays.
CYP2C19 inh – blocks human cytochrome P450 2C19; CYP2C19 Supersomes, luciferin-H EGE luminescence, 30 min; P33261; inhibition, % at 5 µM; 96,000 tested, 21% active;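 active = CYP2C19 inhibition above a set limit at 5 µM in the primary screen, cut at about 50% in these data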
Target sequence (P33261 whole entry, looked up): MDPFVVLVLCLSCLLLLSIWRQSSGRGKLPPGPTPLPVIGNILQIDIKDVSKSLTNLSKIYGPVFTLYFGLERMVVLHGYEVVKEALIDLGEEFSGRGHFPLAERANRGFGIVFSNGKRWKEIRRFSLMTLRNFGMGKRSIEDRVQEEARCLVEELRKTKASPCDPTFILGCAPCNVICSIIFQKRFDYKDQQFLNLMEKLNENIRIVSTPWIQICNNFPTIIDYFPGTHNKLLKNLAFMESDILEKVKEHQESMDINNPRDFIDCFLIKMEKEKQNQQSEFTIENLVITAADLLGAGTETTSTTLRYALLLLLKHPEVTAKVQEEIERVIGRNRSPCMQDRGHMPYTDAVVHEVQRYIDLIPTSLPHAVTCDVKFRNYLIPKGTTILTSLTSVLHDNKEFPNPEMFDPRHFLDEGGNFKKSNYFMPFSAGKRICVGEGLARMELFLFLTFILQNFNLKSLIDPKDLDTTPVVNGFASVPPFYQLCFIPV
tolC growth inh – blocks growth of E. coli BW25113 tolC mutant; OD615; growth inhibition, % at 10 µM (by protocol); 65,000 tested, 2.2% active; AID 573;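 active = growth inhibition at or above a cutoff equal to the mean over every tested compound plus 3 SD, cut at about 60% in these data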;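 note: growth measured after 20 h incubation at 37 °C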
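Assay system: tolC-deleted E. coli BW25113. Medium: kanamycin-containing LB broth (50 µg/mL). Dosing: 10 µM final, single dose. Timing: bacterial growth with compound for 20 h at 37 °C. Detection: A615 absorbance measurement. Read-out basis: growth inhibition in percent.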
CYP2C9 act – activators of human CYP2C9; recombinant CYP2C9, luciferin-H conversion, luminescence; stronger effect = higher value; factor 1 = untreated enzyme, 0 = blocked; activation factor at 5 µM; 96,000 tested, 1.4% active; AID 1024;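 active = activation factor of 2 or more for CYP2C9 at a 5 µM dose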
CYP2C19 act – activators of human cytochrome P450 2C19 | recombinant CYP2C19, luciferin-H EGE luminescence; stronger effect = higher value; 0 = fully inhibited enzyme, 1 = untreated enzyme | 96,000 tested, under 10 active | P33261 | activation factor at 5 µM;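 active = activation factor of at least 2 at 5 µM in the primary screen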
CYP2C9 inhib – inhibitors of human CYP2C9 | P11712 | CYP2C9 Supersomes, luciferin-H conversion, luminescence | inhibition, % at 5 µM | 96,000 tested, 20% active | AID 777;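 active = blocking of liver enzyme CYP2C9 beyond about 50% at 5 µM, limit read from the data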
E coli WT exp – growth inhibitors of E. coli BW25113 wild type. 98,000 tested, 0.15% active. growth inhibition, % at 100 µM. OD600 absorbance;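 active = growth inhibition above about 50% at one test dose, limit read from the data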;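 note: growth measured after 20 h incubation at 37 °C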
Large screens that a line does not name were inactive.

CS(=O)(=O)N(Cc1ccccc1)c1ccc(C(=O)NCc2ccccc2)cc1	CYP2C19 inh 62, CYP2C9 inhib 53 (no result: tolC growth inh)
COc1ccc(S(=O)(=O)N(CCN2CCOCC2)Cc2cc(OC)ccc2OC)cc1	CYP2C19 inh 81.4
COc1ccc(Cl)cc1S(=O)(=O)N1CCN(C(=O)c2ccco2)CC1	CYP2C19 inh 94
Cc1ccc(C(=O)n2c3ccccc3c3ccccc32)cc1	CYP2C9 inhib 78 (no result: tolC growth inh)
CSCCC(NC(=O)COc1ccccc1)C(=O)N1CCN(c2ccccc2F)CC1 (stereo unspecified)	CYP2C19 inh 74, CYP2C9 inhib 78
Oc1c(Br)cc(Br)cc1/C=N/c1nc2c(s1)CCCC2	E coli WT exp 67 (no result: CYP2C19 inh, tolC growth inh, CYP2C9 act, CYP2C19 act, CYP2C9 inhib)
CC(C)Cn1c(SCC(=O)c2ccc(Cl)s2)nnc1-c1ccco1	CYP2C19 inh 67, CYP2C9 inhib 72
CCOc1ccc(-c2cc(CCCC(=O)NCc3cccnc3)no2)cc1	none
Cc1ccc(SCCC(=O)NCC2CCCO2)cc1 (stereo unspecified)	none
CCOc1cc(CNCCO)cc(Br)c1OCc1ccccc1Cl	CYP2C19 inh 55 (no result: tolC growth inh)
Clc1ccc(-n2nnnc2-c2ccccc2)cc1Cl	CYP2C19 inh 95
COc1ccc(NS(=O)(=O)c2ccc(NS(C)(=O)=O)cc2)cc1	none
CC(NC(=O)C(CC(=O)OC(C)(C)C)NC(=O)OC(C)(C)C)C(N)=O (stereo unspecified)	none
COc1cc(S(=O)(=O)N2CCOCC2)ccc1NC(=O)COC(=O)CC12CC3CC(CC(C3)C1)C2	CYP2C19 inh 69, CYP2C9 inhib 82 (no result: tolC growth inh)
OC12CCCCC1C(c1ccc3c(c1)OCO3)N(Cc1cccc(F)c1)CC2 (stereo unspecified)	CYP2C19 inh 78.7, CYP2C9 inhib 79.0
O=C(CCn1c(=O)sc2ccccc21)NCCC1=CCCCC1	CYP2C19 inh 88 (no result: E coli WT exp)
OCCOCCn1c2ccccc2c2ccccc21	CYP2C19 inh 54.7
Cc1ccc(S(=O)(=O)c2c(N)n(NC(=O)c3ccco3)c3nc4ccccc4nc23)cc1	none
Cc1cccc(S(=O)(=O)Nc2nc3ccccc3nc2NCc2ccco2)c1	tolC growth inh 75, CYP2C9 inhib 95
O=C(CSc1n[nH]c(-c2ccccc2O)n1)N1CCCc2ccccc21	CYP2C19 inh 81.9, CYP2C9 inhib 85.9
COCCSc1ccccc1C(=O)NCc1ccc(S(N)(=O)=O)cc1	none (no result: tolC growth inh)
O=C(O)c1ccc(NCc2ccncc2)cc1	none (no result: tolC growth inh)
CC(C)(C)c1ccc(C(=O)N2CCC(C(=O)NCC3CCCO3)CC2)cc1 (stereo unspecified)	none
CC(=O)OCc1c(C(F)(F)F)nn(C)c1SCc1ccc(Cl)cc1	CYP2C19 inh 99, CYP2C9 inhib 62 (no result: tolC growth inh)
CCCS(=O)(=O)N1CCCC(C(=O)NC2CCCC(C)C2C)C1 (stereo unspecified)	CYP2C19 inh 56
CCOCC(O)CS(=O)Cc1ccccc1 (stereo unspecified)	none
O=C(NCC(c1cccnc1)N1CCN(c2ccc(F)cc2)CC1)c1ccc2c(c1)OCO2 (stereo unspecified)	CYP2C19 inh 63.6, CYP2C9 inhib 80.5
COC(=O)c1ccccc1NC1CC(=O)N(c2c(C)cccc2C)C1=O (stereo unspecified)	CYP2C9 inhib 78 (no result: tolC growth inh)
CCN(CC)CCN(C)Cc1ccc(Br)cc1	none (no result: tolC growth inh)
O=C1C2ON(c3ccccc3)C(c3ccccc3F)C2C(=O)N1c1ccccc1 (stereo unspecified)	none
COC(=O)C1CCN(C(=O)c2c(-c3ccccc3Cl)noc2C)CC1	CYP2C19 inh 54
Cc1cccc(-c2nc(C#N)c(NC3CCCCC3)o2)c1	none
COc1ccc2cnn(-c3ccc(C)cc3)c(=O)c2c1OC	CYP2C9 inhib 65 (no result: tolC growth inh)
CCOC(=O)c1cc2c(=O)n3ccccc3nc2n(C(C)C)c1=NC(=O)c1ccncc1	CYP2C19 inh 65
Cc1ccc(C)c(-n2c(CNc3ccc(F)cc3)nnc2SCC(N)=O)c1	none
COc1ccc(-c2cn3c(C)c(C(=O)N4CCCc5ccccc54)sc3n2)cc1	none (no result: CYP2C19 inh, CYP2C9 act, CYP2C19 act, CYP2C9 inhib, E coli WT exp)
CCOCCCNC(=S)NCCNc1nc2c(C)cccc2cc1C#N	none (no result: tolC growth inh)
CCCCNC(=O)c1onc(CSc2cccc(F)c2)c1C(=O)O	CYP2C9 inhib 66 (no result: tolC growth inh)
COc1ccc2sc(NC(=O)CC(C)C)nc2c1	CYP2C19 inh 57.7, CYP2C9 inhib 65.9
CC1(C)Cc2c(C#N)c(N3CCN(C(=O)c4ccco4)CC3)nc(Cc3ccccc3)c2CO1	CYP2C19 inh 73.1, CYP2C9 inhib 95.1
Cc1ccc(Oc2ccc3c(c2)C(=O)N(c2ccc(S(=O)(=O)Nc4nccs4)cc2)C3=O)cc1	CYP2C9 inhib 64 (no result: tolC growth inh)
COC(=O)CCP(=O)(O)Cc1ccccc1CP(=O)(O)CCC(=O)OC	none
CC(C)OC(=O)c1c2nc3ccccc3nc2n2c1[nH]c(=O)c1ccccc12	none
Cc1ccc(CNc2ccc3c(c2)ncn3C)cc1	CYP2C19 inh 62
O=C(CSc1nnc2c3c4c(sc3ncn12)CCCC4)NCc1ccco1	none
O=C(CCN1CCN(CCC(=O)c2ccccc2)CC1)c1ccccc1	none (no result: CYP2C19 inh, CYP2C9 act, CYP2C19 act, CYP2C9 inhib, E coli WT exp)
Cc1ccc(Nc2nc(N)nc(CN3CCN(c4ccccc4)CC3)n2)cc1Cl	tolC growth inh 77.0, CYP2C9 inhib 60.3
O=C1c2ccccc2C(=O)N1CCn1c(=O)oc2ccccc21	none
O=[N+]([O-])c1ccccc1/C=N/Nc1nccnc1Cl	none (no result: tolC growth inh)
CCc1ccc(C(=O)COC(=O)c2ccc(-c3nnc(-c4ccccc4)o3)cc2)cc1	CYP2C19 inh 63.9 (no result: tolC growth inh)
Cc1nc(CSc2ccc(Cl)cc2)cc(NCc2ccccc2)n1	CYP2C19 inh 85.0, CYP2C9 inhib 91.1 (no result: tolC growth inh)
N=c1n(CC(=O)O)c2ccccc2n1Cc1ccccc1Cl	none
Oc1oc(-c2ccccc2)nc1C=Nc1ccccc1	none (no result: tolC growth inh)
Cc1nn2c3c(cnc2c1-c1ccccc1)C(=O)CC(c1ccccc1)C3 (stereo unspecified)	CYP2C9 inhib 53.8 (no result: tolC growth inh)
O=C(c1ccccc1)N(Cc1ccc2c(c1)OCO2)Cc1nc2ccccc2c(=O)[nH]1	CYP2C19 inh 92, CYP2C9 inhib 90
C=CCn1c(SCc2c(C)noc2C)nc2sc3c(c2c1=O)CCCC3	CYP2C9 inhib 77.6 (no result: tolC growth inh)
